Assay outcomes from PubChem.
Fh CTSL1 inh: counter-screen for PFM18AAP inhibitors: inhibitors of F. hepatica cathepsin L1 | recombinant F. hepatica cathepsin L1, Z-Leu-Arg-MCA fluorescence | inhibition, % at 5.96 µM | actives 0.49% (n = 300,000);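 active means inhibition above the mean of all tested compounds plus 3 SD, set per screening campaign, cut at about 17% in these data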;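 further: 0% = plate median of test compound wells and 100% = 1 µM Z-Phe-Ala-diazomethylketone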
MT1-MMP act inh: MT1-MMP (human) activation inhibition. P50281. HT1080 RFP-PRO-GFP cells, GFP/RFP ratio fluorescence, overnight; percent of plate control window, DMSO zero. GFP/RFP ratio change, % at 20 µM. actives 0.061% (n = 360,000). AID 651647;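 active means GFP/RFP ratio change of at least 30% with cell ATP level not reduced by more than half and red fluorescence within 50% of control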
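Test system: HT1080 RFP-PRO-GFP cells; Benchmarks: DMSO and RFP-L50D-GFP cell wells; Timing: cells overnight before dosing, compound overnight, 37 °C, 5% CO2; Compound: one 20 µM compound dose with 1% DMSO; Read-out: GFP/RFP fluorescence ratio.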
DAGLB inhibitor: diacylglycerol lipase beta (human) inhibition; inhibition, % at 5.17 µM; actives 0.059% (n = 340,000); Q8NCG7; HEK293T DAGLB membrane lysate, EnzChek fluorogenic substrate; in the data active means inhibition above about 34%;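 further: 0% = enzyme with vehicle and 100% = wells lacking enzyme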
UCH37 DUB inh: inhibitors of human deubiquitinating enzyme UCH37; purified proteasome/UCH37, Ub-AMC cleavage fluorescence; inhibition, % (test concentration not listed); actives 0.33% (n = 330,000); AID 588478;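 active means mean inhibition over replicate wells above about 20%, limit read from the data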;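 further: 0% = compound-free wells with enzyme and 100% = wells lacking proteasome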
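Assay system: Proteasome-bound UCH37. Buffer or medium: pH 7.4 Tris-HCl (50 mM) with ovalbumin, ATP-MgCl2, DTT. Incubation: 30 min preincubation with enzyme, 25 min cleavage at room temperature. Measured by: fluorescence, ex 355 nm, em 460 nm. Read-out basis: percent inhibition. Control set: wells without proteasome as full block, compound-free enzyme plus substrate as uninhibited.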
CendR NRP1 mod: modulators of CendR peptide binding to human neuropilin-1; inhibition, % at 25 µM; FAM-RPARPAR peptide binding to NRP-1, fluorescence polarization; actives 0.85% (n = 360,000); O14786;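 active means inhibition or corrected inhibition above about 18%, plus a signal ratio from 0.5 to 1.5, limit read from the data, passing the limit was not always enough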
Target sequence (O14786 whole entry, looked up): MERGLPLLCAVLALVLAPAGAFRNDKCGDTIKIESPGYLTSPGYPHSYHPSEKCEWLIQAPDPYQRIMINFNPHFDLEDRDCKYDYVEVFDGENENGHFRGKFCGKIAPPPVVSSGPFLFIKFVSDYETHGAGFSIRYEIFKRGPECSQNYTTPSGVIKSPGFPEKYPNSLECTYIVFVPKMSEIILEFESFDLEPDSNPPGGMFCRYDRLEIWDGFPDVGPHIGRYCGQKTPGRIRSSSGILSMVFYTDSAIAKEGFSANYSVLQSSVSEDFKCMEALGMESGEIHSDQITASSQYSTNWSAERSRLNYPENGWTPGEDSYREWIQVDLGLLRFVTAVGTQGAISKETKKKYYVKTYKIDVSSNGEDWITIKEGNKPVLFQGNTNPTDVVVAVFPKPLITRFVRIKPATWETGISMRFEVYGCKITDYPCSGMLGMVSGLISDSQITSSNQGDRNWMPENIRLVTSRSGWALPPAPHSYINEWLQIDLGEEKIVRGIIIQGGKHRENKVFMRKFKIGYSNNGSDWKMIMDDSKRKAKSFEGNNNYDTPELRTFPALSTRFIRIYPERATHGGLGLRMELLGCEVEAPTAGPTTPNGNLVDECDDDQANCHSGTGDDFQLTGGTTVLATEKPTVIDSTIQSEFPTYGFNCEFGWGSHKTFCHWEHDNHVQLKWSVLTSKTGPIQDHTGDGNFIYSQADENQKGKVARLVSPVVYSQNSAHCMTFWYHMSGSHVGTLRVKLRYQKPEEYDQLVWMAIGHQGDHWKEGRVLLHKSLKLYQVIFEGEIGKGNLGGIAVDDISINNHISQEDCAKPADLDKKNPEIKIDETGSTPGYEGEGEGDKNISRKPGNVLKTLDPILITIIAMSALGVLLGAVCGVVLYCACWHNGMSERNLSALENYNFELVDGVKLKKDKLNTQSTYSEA
* marks the source's active call; other numbers are inactive results; nt = no result shown. Sampled rows, rich in hits. Any-hit rate of the full collection: about 1.5%.

SMILES | Fh CTSL1 inh | MT1-MMP act inh | DAGLB inhibitor | UCH37 DUB inh | CendR NRP1 mod
O=c1cc(CO)oc(C(Nc2ccccn2)c2ccccc2Cl)c1O (stereo not drawn) | 8 | -9 | 4 | 6 | 26*
Cc1ccc(NCCc2ccc(C)nc2)cc1 | -1 | 5 | 0 | 3 | 20*
CN(C)c1ccc(C=Cc2nccc3ccccc23)cc1 | nt | 11 | nt | nt | 140
CC1CCC(NC(=O)COC(=O)c2cccnc2Cl)CC1 (stereo not drawn) | nt | -4 | -2 | 2 | 24*
C=CCn1c(N)cc(=O)nc1SC(C)C(=O)Nc1cccc2ccccc12 (stereo not drawn) | -1 | -2 | 1 | -1 | 22*
O=C(C1CCCCC1)N1CCc2ccccc21 | 0 | 7 | 0 | 1 | -2
O=C(Cc1ccccc1)NCC(=O)NN=Cc1ccc(Cl)cc1 | nt | nt | nt | 1 | nt
COc1ccc(Cl)cc1C(=O)NNC(=O)CSc1nncn1C | nt | 3 | -2 | 3 | 1
CCCCOc1ccc(C(=O)N/C(=C/C=C/c2ccccc2)C(=O)O)cc1 | 12 | 3 | 10 | 11 | 21*
CC(=NNC(=O)c1ccncc1)c1ccccc1 | nt | nt | nt | 3 | nt
COc1cc(C(=S)N2CCOCC2)ccc1OC(=O)c1cc([N+](=O)[O-])c(C)c([N+](=O)[O-])c1 | -3 | 0 | -3 | 2 | 3
CCOc1ccc(C=NNC(=O)NC23CC4CC(CC(C4)C2)C3)cc1O | nt | nt | nt | -1 | nt
Cc1ccccc1-n1c(SCc2cc(=O)n3ccccc3n2)nc2[nH]ncc2c1=O | 3 | -4 | -1 | -11 | 0
CCCC1CC(C)(/C(C)=N\NC(N)=S)OC1=O (stereo not drawn) | 10 | -3 | 0 | nt | 11
O=C1C=C(N2CCOCC2)c2cccc3cccc1c23 | nt | 17 | -3 | nt | 28*
Cc1cc(C(=O)CN2C(=O)c3ccccc3S2(=O)=O)c(C)n1-c1ccccc1 | 2 | 8 | -3 | -1 | -5
Cc1ccccc1NC(=O)NC1(C(=O)NCCCN2CCOCC2)CCCCC1 | 0 | 2 | 0 | 35* | 1
CN(C)C(=S)Nn1c(-c2ccccc2)nc2ccccc2c1=O | 1 | -2 | 2 | 25* | -2
Cc1ccc(NC(=S)NN=Cc2ccc(Cl)c([N+](=O)[O-])c2)cc1 | nt | nt | nt | 11 | nt
CC(=O)NC(c1cccs1)c1cc([N+](=O)[O-])c2cccnc2c1O (stereo not drawn) | 5 | 6 | 23 | 20* | 9
Cc1ccc(-c2n[nH]c(=S)n2N=Cc2ccc(C)o2)cc1 | nt | nt | nt | 4 | nt
CC(=NNc1nc2ccccc2[nH]1)c1ccc([N+](=O)[O-])cc1 | nt | nt | nt | 4 | nt
COCCCn1c(SCC(=O)NC2CCCCC2)nnc1-c1ccncc1 | 1 | -1 | 1 | -1 | -16
O=C(C1CCCO1)N1CCc2ccccc21 (stereo not drawn) | -2 | 9 | -1 | 0 | 56*
COC1=CC(=O)c2c(ccc3ncnc(N)c23)C1=O | nt | -102 | -27 | nt | 22
SMILES | Fh CTSL1 inh | MT1-MMP act inh | DAGLB inhibitor | UCH37 DUB inh | CendR NRP1 mod
COc1ccc2c(-c3ccccc3)cc(SC(C)C(N)=O)nc2c1 (stereo not drawn) | -3 | 4 | -3 | -6 | 29*
CCc1cccc2c(C(=O)CCl)c[nH]c12 | 35* | 0 | 2 | 7 | 20
Cn1c(N)c(C(=O)COC(=O)/C=C/c2ccc(Cl)c(Cl)c2)c(=O)n(C)c1=O | nt | -2 | 4 | 1 | 25*
CCOc1ccc(Cl)cc1C(c1c(C)[nH][nH]c1=O)c1c(C)[nH][nH]c1=O | nt | 0 | 1 | 4 | -4
CCOC(=O)N1CCN(C(=O)Nc2ccc3nccnc3c2)CC1 | 0 | 1 | -1 | -69 | -5
O=C(O)c1cccc(Cn2c(Cl)c(C=NNC(=O)c3cccc(O)c3)sc2=O)c1 | nt | nt | nt | 13 | nt
O=C(CNC(=O)c1ccccc1)OCC(=O)N1N=C(c2ccc(Cl)cc2)CC1c1ccco1 (stereo not drawn) | 20* | 0 | -3 | 2 | 2
Cc1cc([N+](=O)[O-])nn1Cc1ccc(C(=O)NN=Cc2ccc(N(C)C)cc2)cc1 | nt | nt | nt | 13 | nt
COc1ccc(C=NN=C2CC(C)(C)Cc3n[nH]c(=O)cc32)cc1 | nt | nt | nt | 4 | nt
COc1ccc(C=NNC(=O)c2ccccc2)cc1OS(=O)(=O)c1ccccc1 | nt | nt | nt | 5 | nt
Cc1ccc2c(c1)Oc1ccc(NC(=O)CCl)cc1C(=O)N2 | 52* | -6 | 1 | 2 | -2
COc1ccc(C(O)c2nc(-c3cc(F)cc(F)c3)cs2)cc1 (stereo not drawn) | nt | 2 | nt | nt | 40*
COc1cc2c(cc1OC)C(C(C#N)=NO)=NC(C)(C)C2 | nt | nt | nt | 8 | nt
O=C(COC(=O)c1ccccn1)c1ccc([N+](=O)[O-])cc1 | 1 | -13 | 0 | 3 | 22*
C/C(=N\NC(=O)C1CCCC1)c1ccc(C(C)C)cc1 | 2 | 9 | -1 | nt | 27*
COCCCNC(=O)c1ccc2c3c(onc13)-c1ccccc1C2=O | 22* | 24 | 17 | 24* | -6
COc1cc(/C=N/NC(=O)C(=O)NCC2CCCO2)ccc1O (stereo not drawn) | -3 | 4 | -1 | nt | 39*
Nc1nonc1C(=NO)N1CCCC1 | nt | nt | nt | 2 | nt
COc1ccc(-c2ccc(C)cc2)cc1[C@H]1[C@@H]2C=CCC[C@@]2(C)C(=O)N1Cc1ccccc1 | 3 | -5 | -9 | -1 | 9
COc1ccc([N+](=O)[O-])cc1NC(=O)c1ccc(Br)s1 | 18* | -4 | -1 | 0 | -8
COc1ccc(S(=O)(=O)NC(C)C(=O)Nc2ccc3c(c2)OCCO3)cc1OC (stereo not drawn) | 0 | -4 | 2 | 2 | -3
Cc1ccccc1OC(C)C(=O)NC1CCCC1 (stereo not drawn) | 5 | -4 | -4 | 28* | 11
COC(=O)c1ccnc(C=NO)c1 | nt | nt | nt | 1 | nt
O=C(NCc1ccccc1)c1nc[nH]c1C(=O)N1CCN(c2ccccc2)CC1 | nt | 7 | 1 | 0 | 30*
NC(N)=NCCC[C@H](NC(=O)OCc1ccccc1)C(=O)O | 0 | 0 | 3 | 2 | 27*
C[C@H]1CCC[C@@]2(O[C@@H](CCO)C[C@H](O)[C@H]2O)O1 | -1 | 1 | -2 | -1 | 0
O=C(O)c1cc2ncc(CCO)cn2n1 | 11 | 4 | -1 | -38 | 24*
CC(C)c1nc2c(s1)CCc1onc(-c3ccc(Cl)cc3)c1-2 | 0 | -4 | -11 | 24* | 4
CCCC(=O)Nn1cnc2c(c1=O)C1(CCCC1)Cc1ccccc1-2 | 0 | -1 | -3 | 4 | 25*
Cc1nc2ccccc2c(=O)n1N=Cc1ccccc1F | nt | nt | nt | 2 | nt
